# IDH1 mut inh: IDH1 R132H (human) inhibition; inhibition, % at 10 µM; actives 0.18% (n = 70,000); IDH1 R132H reductase, diaphorase/resazurin fluorescence, 60 min; AID 624101; in the data active = inhibition above about 34%; inconclusive = no clear call, values can overlap the other calls; inactive = below about 11%;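 also: 0% = DMSO and 100% = no enzyme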
# Target sequence (O75874 whole entry R132H): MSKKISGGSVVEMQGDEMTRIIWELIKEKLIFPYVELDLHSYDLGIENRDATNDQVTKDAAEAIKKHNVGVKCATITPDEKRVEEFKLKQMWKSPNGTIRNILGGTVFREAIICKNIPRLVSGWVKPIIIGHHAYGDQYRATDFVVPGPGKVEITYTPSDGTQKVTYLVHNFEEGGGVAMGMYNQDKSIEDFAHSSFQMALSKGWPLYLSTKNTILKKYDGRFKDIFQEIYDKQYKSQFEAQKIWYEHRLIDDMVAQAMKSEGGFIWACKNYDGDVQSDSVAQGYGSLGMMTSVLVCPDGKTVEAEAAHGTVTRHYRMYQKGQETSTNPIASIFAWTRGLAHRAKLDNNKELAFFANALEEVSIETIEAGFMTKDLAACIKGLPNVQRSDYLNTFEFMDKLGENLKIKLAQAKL
# Pf Dd2 inh: P. falciparum Dd2 growth inhibition; actives 2.3% (n = 94,000); SYBR Green, 72 h; active compounds read low; activity change, % at 10 µM; AID 1159554; in the data active = activity change below about -80%; inconclusive = no clear call, values can overlap the other calls
# GASC1 inh: blocks human GASC-1 (KDM4C) demethylase activity; Q9H3R0; GST-KDM4C 2-372, H3K9me3 peptide, LANCE TR-FRET; inhibition, % at 12.5 µM; actives 0.15% (n = 96,000);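 active = mean replicate inhibition above about 25%, with at least 55% of replicates also reaching it, limit read from the data, passing the limit was not always enough; inconclusive = only one of those two conditions met; inactive = neither condition met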
#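 Material: GST-tagged GASC-1 (JMJD2C) catalytic fragment, aa 2-372. Input: enzyme final amount 10 nM. Medium: HEPES buffer, pH 7.5, plus ascorbate. Reagent: H3K9me3 peptide substrate, Fe(II), 2-oxoglutarate. Doses: single dose. Times: reaction 30 min RT, detection step 1 h RT. Measured by: LANCE TR-FRET. Evaluation: Fall in 671/618 emission ratio as inhibition.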
# T cruzi growth-1: T. cruzi proliferation inhibition | T. cruzi beta-gal in NIH3T3, GalScreen luminescence, 90 h | inhibition, % at 8.34 µM | actives 5.9% (n = 77,000) | AID 624255;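 active = mean inhibition above about 93%, with at least 55% of replicates each passing it, limit read from the data, passing the limit was not always enough; inconclusive = only one of those two conditions holds; inactive = neither condition holds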
# T cruzi growth-2: blocks T. cruzi growth in NIH3T3 host cells | inhibition, % at 8.35 µM | shares compounds with T cruzi growth-1 | T. cruzi beta-gal in NIH3T3, GalScreen luminescence, 90 h | actives 72% (n = 5,600) | AID 651739;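 active = mean replicate inhibition above about 95% and at least 55% of replicates individually reaching it, limit read from the data; inconclusive = only one of the two criteria is met; inactive = neither criterion is met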
# T cruzi growth-3: inhibitors of T. cruzi proliferation. shares compounds with T cruzi growth-1. T. cruzi beta-gal in NIH3T3, GalScreen luminescence, 90 h. inhibition, % at 2.09 µM. actives 21% (n = 5,600);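 active = mean inhibition above about 95%, with at least 55% of replicates also reaching it, limit read from the data; inconclusive = meets just one of the two conditions; inactive = meets neither condition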;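 also: plate controls were neutral control median for no effect and positive control median for full effect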
# NIH3T3 tox: NIH/3T3 (mouse) viability loss; shares compounds with T cruzi growth-1; NIH/3T3 viability, CellTiter-Glo ATP luminescence, 90 h; cytotoxicity (signal decrease), % at 8.35 µM; actives 14% (n = 5,600); AID 651742;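 active = mean signal decrease across replicates above about 35% based on untreated-well scatter, with enough replicates individually passing, limit read from the data; inconclusive = no rule stated though some were filed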;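 also: 0% = median of neutral control wells and 100% = median of positive control wells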
# 3T3 cytotox 2: kills mouse NIH/3T3 fibroblasts; shares compounds with T cruzi growth-1; AID 651744; NIH/3T3 viability, CellTiter-Glo ATP luminescence, 90 h; inhibition, % at 24.9 µM; actives 56% (n = 5,600);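 active = mean loss of cell viability signal at or above a set limit, and enough replicates individually reaching it; inconclusive = meets only the mean limit or only the replicate share; inactive = meets neither condition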;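 also: 0% = median of neutral control wells and 100% = median of positive control wells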
# The depositor's hits bear a star; ? = inconclusive; nt = no result shown. Most compounds without a hit are left out; they make up all but 5.8% or so of the library.
SMILES,IDH1 mut inh,Pf Dd2 inh,GASC1 inh,T cruzi growth-1,T cruzi growth-2,T cruzi growth-3,NIH3T3 tox,3T3 cytotox 2
Cc1ccc(S(=O)(=O)N(C)C[C@@H]2OCCCC[C@@H](C)Oc3ccc(NS(=O)(=O)c4cccs4)cc3C(=O)N([C@H](C)CO)C[C@@H]2C)cc1,nt,-56,0,61,nt,nt,nt,nt
COc1cccc(S(=O)(=O)N2CC[C@@H]3[C@H]2c2cc(C#Cc4cccnc4)ccc2N[C@@H]3CO)c1,nt,-11,-1,?,107*,86,14,43*
C[C@@H]1CN([C@H](C)CO)C(=O)c2cccc(NC(=O)c3nc4ccccc4s3)c2O[C@H]1CN(C)Cc1ccc(C(=O)O)cc1,nt,-11,0,31,nt,nt,nt,nt
CCCC#Cc1ccc2c(c1)O[C@@H](CN(C)C(=O)c1ccncc1)[C@@H](C)CN([C@H](C)CO)S2(=O)=O,-5,-42,-3,110*,97*,71,8,37*
COc1ccccc1-c1ccc([C@H]2[C@@H](CO)N(C(=O)C3CC3)[C@H]2C#N)cc1,0,38,4,103*,41,21,0,-2
CO[C@H]1CN(C)C(=O)c2ccc(NC(=O)C3CC3)cc2OC[C@@H](C)N(C(=O)c2ccccn2)C[C@H]1C,0,19,-2,102*,53,17,9,0
O=C(Cc1ccccn1)N[C@H]1CC[C@@H](CCNS(=O)(=O)c2cccc(F)c2)O[C@@H]1CO,2,2,6,101*,41,19,5,18
C[C@@H]1CN([C@@H](C)CO)C(=O)c2cc(NC(=O)c3ccncc3)ccc2O[C@H]1CN(C)Cc1ccc(C(F)(F)F)cc1,nt,-23,0,100*,24,-4,9,36
C[C@H](CO)N1C[C@H](C)[C@@H](CN(C)Cc2ccc3c(c2)OCO3)Oc2ccc(NC(=O)C3CCCCC3)cc2CC1=O,1,-51,2,100*,103*,70,5,28*
C[C@@H]1CN([C@@H](C)CO)S(=O)(=O)c2ccc(-c3ccncc3)cc2O[C@@H]1CN(C)C(=O)Nc1ccc(C(F)(F)F)cc1,1,-9,-5,?,108*,85,23,67*
C[C@@H]1CN([C@H](C)CO)S(=O)(=O)c2ccc(C#CC3CCCC3)cc2O[C@@H]1CN(C)C(=O)c1cccc(F)c1,nt,-59,-2,123*,95*,?,11,103*
CCC(=O)N1CCC2(CC1)CN(C(C)=O)[C@@H](CO)c1[nH]c3cc(OC)ccc3c12,nt,1,-1,nt,nt,nt,nt,nt
COc1ccc(S(=O)(=O)N2CCCCN3[C@@H](CO)[C@H](c4ccc(C#CC(C)C)cc4)[C@@H]3C2)cc1,nt,-32,2,104*,98*,85,46*,104*
Cc1noc(C)c1S(=O)(=O)Nc1ccc2c(c1)CC(=O)N([C@H](C)CO)C[C@H](C)[C@@H](CN(C)Cc1ccncc1)O2,6,11,-2,-46,nt,nt,nt,nt
Cc1noc(C)c1NC(=O)N(C)C[C@@H]1Oc2ccc(NC(=O)Cn3cnnn3)cc2CC(=O)N([C@@H](C)CO)C[C@@H]1C,0,23,0,-14,nt,nt,nt,nt
C[C@@H]1CN([C@H](C)CO)C(=O)c2c(c3ccccc3n2C)-c2ccccc2CO[C@H]1CN(C)S(=O)(=O)c1ccc(F)cc1,0,-40,-3,63,nt,nt,nt,nt
N#C[C@H]1[C@H](c2ccc(-c3cccc(F)c3)cc2)[C@H](CO)N1C(=O)NC1CCCCC1,nt,-29,0,nt,nt,nt,nt,nt
COc1ccc(C#Cc2ccc3c(c2)O[C@H](CN(C)C(=O)Nc2cccc(OC)c2)[C@H](C)CN([C@@H](C)CO)S3(=O)=O)cc1,nt,-86*,-3,116*,111*,104*,13,9
CCCC(=O)N1CCC2(CC1)CN(Cc1nccs1)[C@H](CO)c1[nH]c3cc(OC)ccc3c12,nt,-43,-1,nt,nt,nt,nt,nt
COc1ccc(-c2ccc([C@H]3[C@@H](C#N)N(C(=O)NC(C)C)[C@H]3CO)cc2)cc1,nt,-80,-3,98*,105*,109*,12,34*
C[C@@H]1CN([C@@H](C)CO)C(=O)c2cccc(NC(=O)Nc3ccc(F)cc3)c2O[C@H]1CN(C)Cc1ccc(Oc2ccccc2)cc1,3,-2,-3,?,96*,94,-4,55*
C[C@@H]1CN([C@@H](C)CO)C(=O)c2cccc(NC(=O)C3CCOCC3)c2O[C@H]1CN(C)Cc1ccc(C(=O)Nc2ccccc2N)cc1,nt,-67,6,107*,105*,83,14,13
COCC(=O)Nc1ccc2c(c1)C(=O)N(C)[C@@H]1CC[C@@H](CC(=O)NC3Cc4ccccc4C3)O[C@H]1CO2,nt,10,0,17,nt,nt,nt,nt
Cc1noc(C)c1S(=O)(=O)N(C)C[C@H]1OCCCC[C@H](C)Oc2ccc(NC(=O)Nc3ccccc3)cc2C(=O)N([C@H](C)CO)C[C@@H]1C,nt,-4,-2,nt,nt,nt,nt,nt
COCC(=O)Nc1ccc2c(c1)OC[C@@H](C)N(Cc1cc(F)ccc1F)C[C@H](C)[C@@H](OC)CN(C)C2=O,0,-2,2,107*,74,26,21,24
SMILES,IDH1 mut inh,Pf Dd2 inh,GASC1 inh,T cruzi growth-1,T cruzi growth-2,T cruzi growth-3,NIH3T3 tox,3T3 cytotox 2
CN(C)CC(=O)N1CC[C@H]2[C@@H]1c1cc(-c3ccccc3F)ccc1N(C)[C@H]2CO,nt,22,2,23,nt,nt,nt,nt
CC(C)CC#Cc1ccc2c(c1)O[C@@H](CN(C)C(=O)Nc1ccccc1F)[C@H](C)CN([C@@H](C)CO)S2(=O)=O,0,-60,0,108*,108*,76,25,101*
C[C@@H]1CN([C@@H](C)CO)C(=O)Cc2cc(NC(=O)Nc3cccc4ccccc34)ccc2O[C@@H]1CN(C)Cc1ccc2c(c1)OCO2,1,0,-1,103*,109*,-14,15,52*
COCC#Cc1ccc([C@H]2[C@@H](CO)N3CCCCN(S(=O)(=O)c4cccc(OC)c4)C[C@@H]23)cc1,nt,-10,-1,16,nt,nt,nt,nt
C[C@@H]1CN([C@@H](C)CO)C(=O)c2cc(NC(=O)Nc3cccc4ccccc34)ccc2O[C@@H](C)CCCCO[C@@H]1CN(C)Cc1ccc(C(F)(F)F)cc1,nt,-88*,-4,?,107*,111*,2,20
COc1cccc(C#Cc2ccc3c(c2)O[C@@H](CN(C)S(=O)(=O)c2ccccc2F)[C@@H](C)CN([C@H](C)CO)S3(=O)=O)c1,1,-41,1,101*,106*,61,19,?
C[C@@H]1CN([C@H](C)CO)C(=O)c2cccc(NC(=O)c3nc4ccccc4s3)c2O[C@H]1CN(C)Cc1ccc(C(=O)Nc2ccccc2N)cc1,nt,-92*,3,104*,108*,77,-12,33*
CCCC#Cc1ccc2c(c1)O[C@@H](CN(C)S(=O)(=O)c1cccc(F)c1)[C@H](C)CN([C@@H](C)CO)S2(=O)=O,-1,-32,0,124*,106*,108*,33,67*
COc1ccc(S(=O)(=O)N(C)C[C@@H]2Oc3ncc(-c4cccc(C(F)(F)F)c4)cc3C(=O)N([C@H](C)CO)C[C@@H]2C)cc1,0,-56,1,106*,107*,48,8,49*

# Compound activity (PubChem BioAssay)
